Measured values published in the M2OR odorant receptor database.
Positions count from the first letter of the chain named.

Key:
Settings in all cases: stereoisomer not certain
O14A2 I133V = tested on: T1, O14A2 I133V
T1 sequence (whole entry): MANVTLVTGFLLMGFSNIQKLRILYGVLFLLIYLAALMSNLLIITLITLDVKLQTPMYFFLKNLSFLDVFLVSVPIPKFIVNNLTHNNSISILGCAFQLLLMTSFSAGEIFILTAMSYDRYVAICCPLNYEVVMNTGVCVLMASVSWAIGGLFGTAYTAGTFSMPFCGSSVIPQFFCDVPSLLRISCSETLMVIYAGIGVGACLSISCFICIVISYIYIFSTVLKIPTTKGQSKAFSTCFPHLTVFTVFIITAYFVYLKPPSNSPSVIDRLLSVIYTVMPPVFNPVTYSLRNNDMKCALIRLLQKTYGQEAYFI
In short: (§1)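 Each entry records the cell line, G-protein, co-transfected protein and tags used. Methods varied with the source, often transient luciferase assays in mammalian cell lines. A receptor–molecule pair is called responsive (active) if the original authors judged its signal statistically different from baseline and non-responsive (inactive) otherwise.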

O14CZ = tested on: T2, O14CZ
T2 sequence (whole entry): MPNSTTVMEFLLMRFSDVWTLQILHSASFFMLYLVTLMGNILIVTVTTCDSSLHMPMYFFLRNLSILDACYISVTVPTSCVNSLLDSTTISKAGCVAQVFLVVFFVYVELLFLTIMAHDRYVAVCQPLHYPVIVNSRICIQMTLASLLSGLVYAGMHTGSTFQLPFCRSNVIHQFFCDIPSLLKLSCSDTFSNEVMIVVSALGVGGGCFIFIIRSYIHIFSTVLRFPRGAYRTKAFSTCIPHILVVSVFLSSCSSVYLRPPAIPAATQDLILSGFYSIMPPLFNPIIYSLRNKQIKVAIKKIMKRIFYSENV
In short: as §1

O14I1 V36A D50N Y216C = tested on: T3, O14I1 V36A D50N Y216C
T3 sequence (whole entry): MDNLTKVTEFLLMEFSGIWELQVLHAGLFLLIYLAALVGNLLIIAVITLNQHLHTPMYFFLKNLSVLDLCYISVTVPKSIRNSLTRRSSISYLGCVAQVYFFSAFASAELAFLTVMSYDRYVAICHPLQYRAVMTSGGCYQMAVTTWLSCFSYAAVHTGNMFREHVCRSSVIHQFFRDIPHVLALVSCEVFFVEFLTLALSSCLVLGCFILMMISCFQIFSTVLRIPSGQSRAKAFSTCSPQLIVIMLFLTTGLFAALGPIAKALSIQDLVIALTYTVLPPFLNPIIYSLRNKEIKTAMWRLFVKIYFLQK
In short: as §1

O14J1 N3Y = tested on: T4, O14J1 N3Y
T4 sequence (whole entry): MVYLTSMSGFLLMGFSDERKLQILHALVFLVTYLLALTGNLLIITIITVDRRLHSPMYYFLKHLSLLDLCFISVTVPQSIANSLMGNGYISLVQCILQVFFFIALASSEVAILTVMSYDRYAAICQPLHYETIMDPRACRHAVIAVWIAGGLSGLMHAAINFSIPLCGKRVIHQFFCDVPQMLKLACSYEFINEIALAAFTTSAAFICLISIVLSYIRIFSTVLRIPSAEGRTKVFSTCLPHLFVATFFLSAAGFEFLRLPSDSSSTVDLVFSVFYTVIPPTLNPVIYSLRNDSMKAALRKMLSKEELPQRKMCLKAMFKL
In short: as §1

O14K1 D119Y = tested on: T5, O14K1 D119Y
T5 sequence (whole entry): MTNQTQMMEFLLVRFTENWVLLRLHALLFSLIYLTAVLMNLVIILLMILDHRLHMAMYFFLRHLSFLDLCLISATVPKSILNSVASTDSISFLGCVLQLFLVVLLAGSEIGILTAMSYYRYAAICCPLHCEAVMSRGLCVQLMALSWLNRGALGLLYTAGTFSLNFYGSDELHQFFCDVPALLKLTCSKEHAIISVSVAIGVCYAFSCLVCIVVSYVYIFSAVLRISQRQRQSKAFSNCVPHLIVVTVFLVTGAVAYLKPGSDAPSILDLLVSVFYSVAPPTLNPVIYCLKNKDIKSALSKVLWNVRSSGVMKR
In short: as §1

O2A25 = tested on: T6, O2A25
T6 sequence (whole entry): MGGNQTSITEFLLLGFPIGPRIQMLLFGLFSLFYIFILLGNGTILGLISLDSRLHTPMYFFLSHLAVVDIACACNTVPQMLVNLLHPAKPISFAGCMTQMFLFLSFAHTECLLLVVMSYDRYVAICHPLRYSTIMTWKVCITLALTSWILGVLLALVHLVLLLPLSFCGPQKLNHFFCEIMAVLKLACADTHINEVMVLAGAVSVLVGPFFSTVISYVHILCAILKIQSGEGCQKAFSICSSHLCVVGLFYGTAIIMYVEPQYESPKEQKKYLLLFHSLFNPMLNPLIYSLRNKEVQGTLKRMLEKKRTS
In short: as §1

O2AE1 = tested on: T7, O2AE1
T7 sequence (whole entry): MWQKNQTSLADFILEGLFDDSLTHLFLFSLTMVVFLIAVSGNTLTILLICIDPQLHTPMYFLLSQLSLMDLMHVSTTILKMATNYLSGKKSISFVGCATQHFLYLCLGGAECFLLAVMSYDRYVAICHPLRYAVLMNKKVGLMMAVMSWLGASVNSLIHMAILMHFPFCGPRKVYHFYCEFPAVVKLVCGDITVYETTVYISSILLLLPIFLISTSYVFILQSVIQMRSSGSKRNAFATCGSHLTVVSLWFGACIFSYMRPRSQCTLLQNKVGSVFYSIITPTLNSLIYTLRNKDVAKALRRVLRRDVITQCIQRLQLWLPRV
In short: as §1

O2AJ1 = tested on: T8, O2AJ1
T8 sequence (whole entry): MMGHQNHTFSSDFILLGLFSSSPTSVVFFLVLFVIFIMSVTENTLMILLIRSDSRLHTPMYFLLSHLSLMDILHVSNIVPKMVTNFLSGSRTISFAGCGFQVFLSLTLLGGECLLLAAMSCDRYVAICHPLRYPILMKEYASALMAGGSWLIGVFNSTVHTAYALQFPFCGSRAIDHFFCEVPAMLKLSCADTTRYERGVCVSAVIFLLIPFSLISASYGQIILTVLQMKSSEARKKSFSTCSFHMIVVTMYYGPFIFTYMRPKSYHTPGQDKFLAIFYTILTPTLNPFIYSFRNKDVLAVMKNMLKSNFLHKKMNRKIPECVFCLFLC
In short: as §1

O2AK2 S99N = tested on: T9, O2AK2 S99N
T9 sequence (whole entry): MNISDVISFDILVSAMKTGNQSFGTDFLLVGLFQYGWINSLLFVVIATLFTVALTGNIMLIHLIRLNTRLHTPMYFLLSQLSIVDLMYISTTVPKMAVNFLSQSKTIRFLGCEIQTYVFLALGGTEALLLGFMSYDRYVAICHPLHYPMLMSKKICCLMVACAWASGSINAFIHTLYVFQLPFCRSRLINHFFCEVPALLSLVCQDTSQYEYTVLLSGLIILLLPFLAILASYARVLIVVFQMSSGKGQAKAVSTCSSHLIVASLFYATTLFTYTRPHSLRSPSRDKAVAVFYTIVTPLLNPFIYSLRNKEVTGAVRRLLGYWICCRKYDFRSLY
In short: as §1

O2T11 = tested on: T10, O2T11
T10 sequence (whole entry): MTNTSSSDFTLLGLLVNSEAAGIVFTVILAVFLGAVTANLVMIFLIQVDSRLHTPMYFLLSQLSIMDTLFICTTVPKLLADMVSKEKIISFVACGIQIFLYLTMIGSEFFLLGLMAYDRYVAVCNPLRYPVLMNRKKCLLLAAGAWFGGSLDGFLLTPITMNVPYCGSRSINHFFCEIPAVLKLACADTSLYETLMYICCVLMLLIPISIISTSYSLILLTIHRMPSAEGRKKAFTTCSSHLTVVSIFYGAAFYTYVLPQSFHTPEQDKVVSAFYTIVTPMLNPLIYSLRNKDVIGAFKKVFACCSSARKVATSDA
In short: as §1

O2T27 L36V V134D = tested on: T11, O2T27 L36V V134D
T11 sequence (whole entry): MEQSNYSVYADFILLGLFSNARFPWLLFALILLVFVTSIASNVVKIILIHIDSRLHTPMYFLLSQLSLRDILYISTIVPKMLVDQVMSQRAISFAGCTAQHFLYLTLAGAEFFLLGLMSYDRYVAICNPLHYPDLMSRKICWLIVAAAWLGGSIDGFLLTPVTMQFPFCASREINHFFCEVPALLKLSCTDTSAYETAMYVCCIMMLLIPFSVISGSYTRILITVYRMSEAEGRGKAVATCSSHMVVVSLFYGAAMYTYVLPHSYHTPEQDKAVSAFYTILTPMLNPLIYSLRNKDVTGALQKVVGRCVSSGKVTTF
In short: as §1

O2T29 Q24R = tested on: T12, O2T29 Q24R
T12 sequence (whole entry): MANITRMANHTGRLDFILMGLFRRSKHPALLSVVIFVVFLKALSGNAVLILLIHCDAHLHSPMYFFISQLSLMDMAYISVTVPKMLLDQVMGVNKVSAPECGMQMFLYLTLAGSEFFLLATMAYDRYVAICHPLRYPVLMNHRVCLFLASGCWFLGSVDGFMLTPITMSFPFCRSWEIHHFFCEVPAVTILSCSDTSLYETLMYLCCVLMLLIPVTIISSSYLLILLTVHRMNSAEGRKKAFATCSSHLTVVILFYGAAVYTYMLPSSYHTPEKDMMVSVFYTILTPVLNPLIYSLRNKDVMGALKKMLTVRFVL
In short: as §1

O2T33 A169V = tested on: T13, O2T33 A169V
T13 sequence (whole entry): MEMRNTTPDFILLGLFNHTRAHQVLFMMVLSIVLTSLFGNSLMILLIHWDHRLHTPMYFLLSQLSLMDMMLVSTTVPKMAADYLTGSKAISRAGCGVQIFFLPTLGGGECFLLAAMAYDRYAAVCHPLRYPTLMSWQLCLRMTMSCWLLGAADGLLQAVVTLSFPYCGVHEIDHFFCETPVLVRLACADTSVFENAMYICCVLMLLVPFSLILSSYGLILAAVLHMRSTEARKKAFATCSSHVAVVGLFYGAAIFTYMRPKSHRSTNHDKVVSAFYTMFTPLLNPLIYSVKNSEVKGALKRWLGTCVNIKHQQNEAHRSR
In short: as §1

O2T33 G297E I309L = tested on: T14, O2T33 G297E I309L
T14 sequence (whole entry): T13 sequence (whole entry) with V169A, G297E, I309L
In short: as §1

O2T34 Q6P R267P = tested on: T15, O2T34 Q6P R267P
T15 sequence (whole entry): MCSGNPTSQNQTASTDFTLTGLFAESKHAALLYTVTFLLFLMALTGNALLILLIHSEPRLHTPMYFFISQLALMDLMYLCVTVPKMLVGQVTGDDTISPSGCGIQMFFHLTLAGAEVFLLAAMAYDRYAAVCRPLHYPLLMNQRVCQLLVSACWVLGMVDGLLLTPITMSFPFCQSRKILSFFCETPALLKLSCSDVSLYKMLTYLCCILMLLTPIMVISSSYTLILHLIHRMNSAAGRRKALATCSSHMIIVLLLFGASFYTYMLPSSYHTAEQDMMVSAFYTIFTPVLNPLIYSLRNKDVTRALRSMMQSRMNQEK
In short: as §1

O2T34 R267P = tested on: T16, O2T34 R267P
T16 sequence (whole entry): T15 sequence (whole entry) with P6Q
In short: as §1

O4A47 = tested on: T17, O4A47
T17 sequence (whole entry): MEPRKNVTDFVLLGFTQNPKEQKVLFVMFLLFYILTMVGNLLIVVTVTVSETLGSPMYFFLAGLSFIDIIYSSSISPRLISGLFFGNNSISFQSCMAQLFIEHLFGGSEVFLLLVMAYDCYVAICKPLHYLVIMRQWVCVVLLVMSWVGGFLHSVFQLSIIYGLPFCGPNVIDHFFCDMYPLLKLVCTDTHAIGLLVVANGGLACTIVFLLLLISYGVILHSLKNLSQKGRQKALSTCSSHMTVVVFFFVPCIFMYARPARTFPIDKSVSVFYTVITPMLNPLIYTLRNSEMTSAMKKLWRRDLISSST
In short: as §1

O4C46 S240F C252Y K288R = tested on: O4C46 S240F C252Y K288R
In short: as §1

O4F15 A272T = tested on: T18, O4F15 A272T
T18 sequence (whole entry): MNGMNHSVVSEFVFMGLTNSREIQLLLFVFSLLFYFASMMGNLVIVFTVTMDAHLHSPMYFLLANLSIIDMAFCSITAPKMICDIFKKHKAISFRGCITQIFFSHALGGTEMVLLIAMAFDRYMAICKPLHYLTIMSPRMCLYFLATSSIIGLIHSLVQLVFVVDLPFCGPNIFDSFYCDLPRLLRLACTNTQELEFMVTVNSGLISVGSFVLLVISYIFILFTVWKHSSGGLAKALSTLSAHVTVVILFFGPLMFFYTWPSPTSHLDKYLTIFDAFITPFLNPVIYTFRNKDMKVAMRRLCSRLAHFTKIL
In short: as §1

O1440 = tested on: T19, O1440
T19 sequence (whole entry): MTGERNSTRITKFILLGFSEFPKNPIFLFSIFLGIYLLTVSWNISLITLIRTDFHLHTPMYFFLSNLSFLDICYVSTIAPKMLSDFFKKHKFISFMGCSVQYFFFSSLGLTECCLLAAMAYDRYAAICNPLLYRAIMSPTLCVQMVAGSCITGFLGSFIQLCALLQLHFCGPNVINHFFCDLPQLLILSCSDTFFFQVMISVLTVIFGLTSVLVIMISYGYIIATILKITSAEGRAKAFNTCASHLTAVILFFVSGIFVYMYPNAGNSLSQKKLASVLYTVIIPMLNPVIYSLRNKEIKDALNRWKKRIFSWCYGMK
In short: as §1

Measured: odorant receptor agonist call

CCC1OC(=O)C(O)=C1C (stereo not given)
not listed: O1440
inactive: all other assays above

CCCCCCC=CCCC=O
not listed: O2AJ1 | O4F15 A272T | O1440
inactive: all other assays above

CC1CCCCCCCCCCCCC(=O)C1 (stereo not given)
active: O1440

CC1CCCCCCCCCCCC(=O)C1 (stereo not given)
active: O1440

CC1CC=CCCCCCCCCC(=O)C1 (stereo not given)
active: O1440

CC1C(C)(C)C2=C(C(=O)CCC2)C1(C)C (stereo not given)
active: O1440

C1CCCCCCCCCCCCCC1
inactive: O1440

CCC(=O)OCC(C)(C)OC(C)C1CCCC(C)(C)C1 (stereo not given)
inactive: O1440

O=C1CCCC=CCCCCCCCCCC1
active: O1440

O=C1CCCCCC=CCCCCCCCCO1
active: O1440

CCCC(S)CCOC(C)=O (stereo not given)
not listed: O1440
inactive: all other assays above

c1ccc2ncccc2c1
active: O2A25

O=C1CCCCCCC=CCCCCCCC1
active: O1440

O=C1C=CCCCCCCCCCCCCO1
active: O1440

CCC1OC(C)=C(O)C1=O (stereo not given)
not listed: O1440
inactive: all other assays above
